Reference: paper PMC11707965 (Journal of Biomaterials Applications, 2024)
Like-named read-outs stand apart in the source and are kept apart here.

Legend:
[1] = test system: Aspergillus niger ATCC 16888; experiment: Broth macrodilution antimicrobial susceptibility; format: cell-based; conditions: A. niger ATCC 16888; two-fold dilution from 3% boric acid / 9% zinc borate
Outline: (§1)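 Fungal strains were tested by CLSI-based broth macrodilution in RPMI 1640. Each strain had ten tubes of two-fold serial dilutions starting at 3% boric acid or 9% zinc borate. Tubes showing no growth were plated onto solid media to find the lowest concentration without growth (MBC).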

[2] = test system: L929 (mouse fibroblast) cell line; experiment: Cytotoxicity / cell viability by MTT method; format: cell-based; conditions: for IC50: read-out: IC50 dose that caused 50% decrease in cell proliferation, L929 cells, MTT
[3] = test system: Escherichia coli ATCC 25922; experiment: Broth macrodilution antimicrobial susceptibility; format: cell-based; conditions: E. coli ATCC 25922; two-fold dilution from 3% boric acid / 9% zinc borate
Outline: (§2)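 Broth macrodilution run per CLSI recommendations in Cationized Mueller Hinton Broth. Ten tubes per strain held two-fold serial dilutions of boric acid (top 3%) or zinc borate (top 9%). MIC was read from the tubes. For MBC, every tube without growth was subcultured onto solid medium, and MBC was the lowest concentration giving no growth.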

[4] = test system: Enterococcus faecalis ATCC 29212; experiment: Broth macrodilution antimicrobial susceptibility; format: cell-based; conditions: E. faecalis ATCC 29212; two-fold dilution from 3% boric acid / 9% zinc borate
Outline: as §2

L929 cells = experiment: Cell migration test; format: cell-based, mouse; conditions: 24 h vs 0 h
Outline: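 L929 fibroblasts (ATCC) were grown in DMEM with 10% FBS at 37°C and 5% CO₂. After the fourth passage they were seeded into 24-well plates at 2 × 10⁵ cells/ml and left 24 h to form a monolayer. Each well got one vertical scratch with a sterile pipette tip and was imaged at 0 h. Treatment followed (zinc borate 0.10–0.001 mM; boric acid 1000–0.001 mM), with re-imaging at 12 and 24 h (10x) to measure closure percentage.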

[5] = test system: L929 (mouse fibroblast) cell line; experiment: Antioxidant ability: protection against H2O2 oxidative stress, MTT method; format: cell-based; conditions: read-out: EC50 dose, which increased the proliferative concentration by 50%, L929 cells, 0.4 mM H2O2 stress
[6] = test system: Streptococcus pyogenes ATCC 19615; experiment: Broth macrodilution antimicrobial susceptibility; format: cell-based; conditions: S. pyogenes ATCC 19615; two-fold dilution from 3% boric acid / 9% zinc borate
Outline: as §2

[7] = test system: Acinetobacter baumannii ATCC 19606; experiment: Broth macrodilution antimicrobial susceptibility; format: cell-based; conditions: A. baumannii ATCC 19606; two-fold dilution from 3% boric acid / 9% zinc borate
Outline: as §2

[8] = test system: Proteus mirabilis ATCC 25933; experiment: Broth macrodilution antimicrobial susceptibility; format: cell-based; conditions: P. mirabilis ATCC 25933; two-fold dilution from 3% boric acid / 9% zinc borate
Outline: as §2

[9] = test system: Klebsiella pneumoniae ATCC 700603; experiment: Broth macrodilution antimicrobial susceptibility; format: cell-based; conditions: K. pneumoniae ATCC 700603; two-fold dilution from 3% boric acid / 9% zinc borate
Outline: as §2

[10] = test system: Staphylococcus aureus ATCC 29213; experiment: Broth macrodilution antimicrobial susceptibility; format: cell-based; conditions: S. aureus ATCC 29213; two-fold dilution from 3% boric acid / 9% zinc borate
[11] = test system: Candida albicans ATCC 10231; experiment: Broth macrodilution antimicrobial susceptibility; format: cell-based; conditions: C. albicans ATCC 10231; two-fold dilution from 3% boric acid / 9% zinc borate
Outline: as §1

[12] = test system: Pseudomonas aeruginosa ATCC 9027; experiment: Broth macrodilution antimicrobial susceptibility; format: cell-based; conditions: P. aeruginosa ATCC 9027; two-fold dilution from 3% boric acid / 9% zinc borate
Outline: as §2

## Zinc borate
[1]
  MBC (%): >9%
[2]; 24th hour
  IC50: 133 µM
[2]; 48th hour
  IC50: 197 µM
[2]; 72nd hour
  IC50: 142 µM
[3]
  MBC (%): 0.5625%
  MIC (%): 0.0351%
[4]
  MBC (%): >9%
  MIC (%): 0.0351%
L929 cells; 0.025 mM
  migration recovery (closure) percentage: 88.13%
[5]; 24th hour
  EC50: 51 µM
[5]; 48th hour
  EC50: 15 µM
[5]; 72nd hour
  EC50: 11 µM
[6]
  MBC (%): 0.2812%
  MIC (%): 0.0175%
[7]
  MBC (%): 9%
  MIC (%): 1.125%
[8]
  MBC (%): >9%
  MIC (%): 4.5%
[9]
  MBC (%): 2.25%
  MIC (%): 0.1406%
[10]
  MBC (%): 4.5%
[11]
  MBC (%): 0.0175%

## OB(O)O [Boric acid, Boric Acid]
[1]
  MBC (%): 0.1875%
[2]; 0.001 mM-1000 mM, 24th, 48th, 72nd hours, except 100 mM and 500 mM at 24th hour, 100 mM at 48th hour
  Proliferative or inhibitory effect on L929 cells versus control: no significant proliferation or inhibition was observed
[3]
  MBC (%): 1.5%
  MIC (%): 0.375%
[4]
  MIC (%): 1.5%
L929 cells; 0.001 mM
  migration recovery (closure) percentage: 86.91%
L929 cells; 0.01 mM
  migration recovery (closure) percentage: 70.81%
L929 cells; 0.025 mM
  migration recovery (closure) percentage: 81.05%
L929 cells; 0.05 mM
  migration recovery (closure) percentage: 83.57%
L929 cells; 0.10 mM
  migration recovery (closure) percentage: 77.98%
L929 cells; 0.25 mM
  migration recovery (closure) percentage: 86.54%
L929 cells; 0.50 mM
  migration recovery (closure) percentage: 80.92%
L929 cells; 0.75 mM
  migration recovery (closure) percentage: 83.24%
L929 cells; 1 mM
  migration recovery (closure) percentage: 73.18%
L929 cells; 50 mM
  migration recovery (closure) percentage: 87.55%
L929 cells; 250 mM
  migration recovery (closure) percentage: 75.56%
L929 cells; 500 mM
  migration recovery (closure) percentage: 70.05%
L929 cells; 750 mM
  migration recovery (closure) percentage: 81.62%
L929 cells; 1000 mM
  migration recovery (closure) percentage: 62.46%
[6]
  MBC (%): 3%
  MIC (%): 0.0058%
[7]
  MIC (%): 0.375%
[8]
  MBC (%): 3%
  MIC (%): 0.75%
[9]
  MIC (%): 0.75%
[10]
  MBC (%): 0.75%
  MIC (%): 0.75%
[12]
  MBC (%): no bactericidal effect
  MIC (%): 0.75%
[11]
  MBC (%): 0.0058%
